The record followed here is PubChem BioAssay AID602401 (Sanford-Burnham Center for Chemical Genomics, 2012).

Activity calls are given as the source filed them.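 Rule for the calls: active = IC50 below 100 µM in the TR-FRET assay, unless also active in the caspase-3 counter assay; inactive = the rest, including compounds also active in caspase-3.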

Caspase-3 (Homo sapiens), sequence (P42574 whole entry, looked up): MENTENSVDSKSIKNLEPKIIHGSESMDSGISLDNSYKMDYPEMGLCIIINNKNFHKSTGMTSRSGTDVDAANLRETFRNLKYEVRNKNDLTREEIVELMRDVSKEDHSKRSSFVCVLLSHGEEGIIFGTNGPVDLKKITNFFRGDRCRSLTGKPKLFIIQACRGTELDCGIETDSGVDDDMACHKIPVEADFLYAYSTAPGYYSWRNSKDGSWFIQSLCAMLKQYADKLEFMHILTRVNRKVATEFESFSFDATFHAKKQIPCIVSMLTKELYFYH

The target of the test is Caspase-3 (Homo sapiens) (UniProt P42574). Put plainly: recombinant caspase-3 enzyme inhibitors – biochemical, Caspase-Glo luminescence, set 4, counter-screen for UBC13 polyubiquitin inhibitor project, SAR follow-up (AID 602401). Conditions: recombinant caspase-3, Caspase-Glo luminescence, 60 min. An outline of the steps:
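System: Caspase-3 enzyme / Input: Caspase-3 added as 2X working solution at 0.046 nM / Medium: Hepes buffer pH 7.8 containing DTT, EDTA, Tween and BSA / Also added: Caspase-Glo substrate added as 2X working solution at 0.75X / Schedule: Enzyme-substrate reaction 60 min at room temperature before reading / Signal: Caspase-Glo luminescence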
In the case of `O=C(c1ccco1)N1CCN(C(=O)C2CCN(c3ncnc4c3nc3n4CCCCC3)CC2)CC1`, the IC50 is > 100 µM (inactive).

Consider `Cc1c(Cl)cccc1NC(=O)C1CCN(c2ncnc3c2nc2n3CCCCC2)CC1`, for which the IC50 is > 100 µM (inactive).

`O=C(NCC1CCN(Cc2cccc(Cl)c2)CC1)[C@H]1CCCN(c2ncnc3c2nc2n3CCCCC2)C1`: the IC50 is > 100 µM (inactive).

Take `Cc1ccc(C)c(N2CCN(CCCNC(=O)C3CCCN(c4ncnc5c4nc4n5CCCCC4)C3)CC2)c1` (stereo unspecified): the IC50 was > 100 µM (inactive).

Turning to `O=C(NCC1CCN(Cc2ccccc2Cl)CC1)C1CCCN(c2ncnc3c2nc2n3CCCCC2)C1` (stereo unspecified), the IC50 is > 100 µM (inactive).

Consider `Cc1cccc(NC(=O)C2CCN(c3ncnc4c3nc3n4CCCC3)CC2)c1`, for which the IC50 is 69 µM.

As for `O=C(NCC1CCN(Cc2cccc(Cl)c2)CC1)[C@H]1CCCN(c2ncnc3c2nc2n3CCCC2)C1`, the IC50 is > 100 µM (inactive).

With `Cc1ccc(NC(=O)C2CCN(c3ncnc4c3nc3n4CCCCC3)CC2)cc1F`, the IC50 is > 100 µM (inactive).

As to `O=C(Nc1ccc(F)c(Cl)c1)C1CCN(c2ncnc3c2nc2n3CCCCC2)CC1`, the IC50 is > 100 µM (inactive).

For the compound `Cc1ccc(C)c(CN2CCC(CNC(=O)C3CCCN(c4ncnc5c4nc4n5CCCCC4)C3)CC2)c1` (stereo unspecified), the IC50 is > 100 µM (inactive).

Take `O=C(Nc1cccc(Cl)c1)C1CCN(c2ncnc3c2nc2n3CCCCC2)CC1`: the IC50 was > 100 µM (inactive).

For the compound `O=C(C1CCN(c2ncnc3c2nc2n3CCCCC2)CC1)N1CCN(Cc2ccccc2)CC1`, the IC50 was > 100 µM (inactive).

For `COc1cc(OC)c(NC(=O)C2CCN(c3ncnc4c3nc3n4CCCCC3)CC2)cc1Cl`, the IC50 is > 100 µM (inactive).

In the case of `Cc1ccc(NC(=O)C2CCCN(c3ncnc4c3nc3n4CCCC3)C2)cc1Br` (stereo unspecified), the IC50 was > 100 µM (inactive).

In the case of `O=C(C1CCN(c2ncnc3c2nc2n3CCCCC2)CC1)N1CCN(c2ccc(F)cc2)CC1`, the IC50 was > 100 µM (inactive).

Take `O=C(NCC1CCN(Cc2ccc(Cl)cc2)CC1)C1CCCN(c2ncnc3c2nc2n3CCCC2)C1` (stereo unspecified): the IC50 was > 100 µM (inactive).

For `O=C(NCc1cccc(Cl)c1)C1CCCN(c2ncnc3c2nc2n3CCCCC2)C1` (stereo unspecified), the IC50 is > 100 µM (inactive).

Take `CC1CCCCN1C(=O)C1CCN(c2ncnc3c2nc2n3CCCCC2)CC1` (stereo unspecified): the IC50 was > 100 µM (inactive).

Take `Cc1cccc(NC(=O)C2CCCN(c3ncnc4c3nc3n4CCCCC3)C2)c1` (stereo unspecified): the IC50 was > 100 µM (inactive).

Take `Cc1ccc(NC(=O)C2CCCN(c3ncnc4c3nc3n4CCCC3)C2)cc1C` (stereo unspecified): the IC50 was > 100 µM (inactive).

As to `CCC1CCCCN1CCCNC(=O)C1CCN(c2ncnc3c2nc2n3CCCCC2)CC1` (stereo unspecified), the IC50 was > 100 µM (inactive).

Turning to `Cc1cccc(NC(=O)C2CCN(c3ncnc4c3nc3n4CCCCC3)CC2)c1C`, the IC50 was > 100 µM (inactive).

Turning to `O=C(NCc1ccc(Cl)c(Cl)c1)C1CCN(c2ncnc3c2nc2n3CCCC2)CC1`, the IC50 is > 100 µM (inactive).

As to `Cc1ccc(NC(=O)C2CCCN(c3ncnc4c3nc3n4CCCCC3)C2)cc1Br` (stereo unspecified), the IC50 was > 100 µM (inactive).

Turning to `O=C(NCCCN1CCCCC1)C1CCN(c2ncnc3c2nc2n3CCCCC2)CC1`, the IC50 is > 100 µM (inactive).

Regarding `O=C(NCC1CCN(Cc2cccc(Cl)c2)CC1)[C@@H]1CCCN(c2ncnc3c2nc2n3CCCC2)C1`, the IC50 is > 100 µM (inactive).

As to `Cc1ccc(NC(=O)C2CCN(c3ncnc4c3nc3n4CCCCC3)CC2)cc1C`, the IC50 is > 100 µM (inactive).

`CC1CCCC(C)N1CCCNC(=O)C1CCCN(c2ncnc3c2nc2n3CCCCC2)C1` (stereo unspecified): the IC50 is > 100 µM (inactive).

Turning to `O=C(NCC1CCN(Cc2cccc(Cl)c2)CC1)C1CCCN(c2ncnc3c2nc2n3CCCCC2)C1` (stereo unspecified), the IC50 is > 100 µM (inactive).

Regarding `O=C(NCC1CCN(Cc2ccc(Cl)c(Cl)c2)CC1)C1CCCN(c2ncnc3c2nc2n3CCCC2)C1` (stereo unspecified), the IC50 was > 100 µM (inactive).

On to `Cc1cc(C)cc(NC(=O)C2CCN(c3ncnc4c3nc3n4CCCCC3)CC2)c1`, for which the IC50 is > 100 µM (inactive).

On to `O=C(NCC1CCN(Cc2cccc(Cl)c2)CC1)C1CCCN(c2ncnc3c2nc2n3CCCC2)C1` (stereo unspecified), for which the IC50 is > 100 µM (inactive).

For `Cc1ccc(NC(=O)C2CCN(c3ncnc4c3nc3n4CCCC3)CC2)cc1Br`, the IC50 is > 100 µM (inactive).

With `O=C(NCc1cccc(Cl)c1)C1CCN(c2ncnc3c2nc2n3CCCCC2)CC1`, the IC50 is > 100 µM (inactive).

For the compound `CCCN1CCN(C(=O)C2CCN(c3ncnc4c3nc3n4CCCCC3)CC2)CC1`, the IC50 is > 100 µM (inactive).

Regarding `COc1cc(Cl)c(C)cc1NC(=O)C1CCN(c2ncnc3c2nc2n3CCCCC2)CC1`, the IC50 was > 100 µM (inactive).

On to `COc1ccc(NC(=O)C2CCN(c3ncnc4c3nc3n4CCCCC3)CC2)cc1Cl`, for which the IC50 is > 100 µM (inactive).

`O=C(NCC1CCN(Cc2ccccc2F)CC1)C1CCCN(c2ncnc3c2nc2n3CCCCC2)C1` (stereo unspecified): the IC50 is > 100 µM (inactive).

For the compound `Cc1cccc(NC(=O)C2CCCN(c3ncnc4c3nc3n4CCCC3)C2)c1` (stereo unspecified), the IC50 is > 100 µM (inactive).

As to `O=C(NCc1ccc(Cl)c(Cl)c1)C1CCCN(c2ncnc3c2nc2n3CCCC2)C1` (stereo unspecified), the IC50 was > 100 µM (inactive).

As to `Cc1cccc(N2CCN(CCCNC(=O)C3CCCN(c4ncnc5c4nc4n5CCCCC4)C3)CC2C)c1` (stereo unspecified), the IC50 was > 100 µM (inactive).

Take `O=C(NCc1ccc(Cl)c(Cl)c1)C1CCCN(c2ncnc3c2nc2n3CCCCC2)C1` (stereo unspecified): the IC50 is > 100 µM (inactive).

On to `O=C(C1CCN(c2ncnc3c2nc2n3CCCCC2)CC1)N1CCN(c2ccccn2)CC1`, for which the IC50 was > 100 µM (inactive).

On to `COc1ccccc1N1CCN(CCCNC(=O)C2CCCN(c3ncnc4c3nc3n4CCCCC3)C2)CC1` (stereo unspecified), for which the IC50 was > 100 µM (inactive).

Take `Cc1cccc(NC(=O)C2CCN(c3ncnc4c3nc3n4CCCCC3)CC2)c1`: the IC50 is > 100 µM (inactive).

In the case of `O=C(NCC1CCN(Cc2ccccc2Cl)CC1)C1CCCN(c2ncnc3c2nc2n3CCCC2)C1` (stereo unspecified), the IC50 is > 100 µM (inactive).

As for `O=C(C1CCN(c2ncnc3c2nc2n3CCCCC2)CC1)N1CCN(c2ncccn2)CC1`, the IC50 is > 100 µM (inactive).

Consider `Cc1cc(Cl)ccc1NC(=O)C1CCN(c2ncnc3c2nc2n3CCCCC2)CC1`, for which the IC50 was > 100 µM (inactive).

Consider `Cc1ccccc1CN1CCC(CNC(=O)C2CCCN(c3ncnc4c3nc3n4CCCCC3)C2)CC1` (stereo unspecified), for which the IC50 is > 100 µM (inactive).

In the case of `Cc1cc(C)cc(NC(=O)C2CCN(c3ncnc4c3nc3n4CCCC3)CC2)c1`, the IC50 is > 100 µM (inactive).

For `COc1ccc(Cl)cc1NC(=O)C1CCN(c2ncnc3c2nc2n3CCCCC2)CC1`, the IC50 was > 100 µM (inactive).

Consider `Cc1ccc(NC(=O)C2CCN(c3ncnc4c3nc3n4CCCC3)CC2)cc1C`, for which the IC50 is > 100 µM (inactive).

Turning to `CN(CCNC(=O)C1CCN(c2ncnc3c2nc2n3CCCCC2)CC1)Cc1ccccc1`, the IC50 is > 100 µM (inactive).

Turning to `O=C(NCc1cccc(Cl)c1)C1CCN(c2ncnc3c2nc2n3CCCC2)CC1`, the IC50 was 63.4 µM.

`O=C(C1CCN(c2ncnc3c2nc2n3CCCCC2)CC1)N1CCC(Cc2ccccc2)CC1`: the IC50 was > 100 µM (inactive).

Consider `O=C(Nc1ccc(CN2CCCCC2)cc1)C1CCN(c2ncnc3c2nc2n3CCCCC2)CC1`, for which the IC50 is > 100 µM (inactive).

Consider `O=C(C1CCN(c2ncnc3c2nc2n3CCCCC2)CC1)N1CCN(c2ccccc2)CC1`, for which the IC50 was > 100 µM (inactive).

With `O=C(NCC1CCN(Cc2ccc(Cl)cc2)CC1)C1CCCN(c2ncnc3c2nc2n3CCCCC2)C1` (stereo unspecified), the IC50 was > 100 µM (inactive).

Turning to `Cc1ccc(NC(=O)C2CCCN(c3ncnc4c3nc3n4CCCC3)C2)cc1F` (stereo unspecified), the IC50 was > 100 µM (inactive).

On to `Cc1ccc(NC(=O)C2CCN(c3ncnc4c3nc3n4CCCC3)CC2)cc1F`, for which the IC50 was > 100 µM (inactive).

With `Cc1ccc(NC(=O)C2CCN(c3ncnc4c3nc3n4CCCCC3)CC2)cc1Cl`, the IC50 is > 100 µM (inactive).

As for `CC1CC(C)CN(C(=O)C2CCN(c3ncnc4c3nc3n4CCCCC3)CC2)C1` (stereo unspecified), the IC50 was > 100 µM (inactive).

With `O=C(C1CCN(c2ncnc3c2nc2n3CCCCC2)CC1)N1CCOCC1`, the IC50 is > 100 µM (inactive).

For the compound `O=C(NCCCN1CCN(c2ccccc2)CC1)C1CCCN(c2ncnc3c2nc2n3CCCCC2)C1` (stereo unspecified), the IC50 is > 100 µM (inactive).

Consider `Cc1ccc(NC(=O)C2CCN(c3ncnc4c3nc3n4CCCCC3)CC2)c(Cl)c1`, for which the IC50 is > 100 µM (inactive).

Turning to `O=C(NCC1CCN(Cc2ccc(F)cc2)CC1)C1CCCN(c2ncnc3c2nc2n3CCCCC2)C1` (stereo unspecified), the IC50 was > 100 µM (inactive).

Consider `O=C(NCc1cccc(Cl)c1)C1CCCN(c2ncnc3c2nc2n3CCCC2)C1` (stereo unspecified), for which the IC50 was > 100 µM (inactive).

With `O=C(NCCCN1CCN(c2ccc(F)cc2)CC1)C1CCCN(c2ncnc3c2nc2n3CCCCC2)C1` (stereo unspecified), the IC50 is > 100 µM (inactive).

Turning to `O=C(NCC1CCN(Cc2ccc(Cl)c(Cl)c2)CC1)C1CCCN(c2ncnc3c2nc2n3CCCCC2)C1` (stereo unspecified), the IC50 is > 100 µM (inactive).

With `Cc1ccc(NC(=O)C2CCCN(c3ncnc4c3nc3n4CCCCC3)C2)cc1F` (stereo unspecified), the IC50 is > 100 µM (inactive).

`Cc1ccc(NC(=O)C2CCN(c3ncnc4c3nc3n4CCCCC3)CC2)cc1Br`: the IC50 is > 100 µM (inactive).

In the case of `O=C(NCC1CCN(Cc2cccc(Cl)c2)CC1)[C@@H]1CCCN(c2ncnc3c2nc2n3CCCCC2)C1`, the IC50 was > 100 µM (inactive).

On to `Cc1cc(C)cc(NC(=O)C2CCCN(c3ncnc4c3nc3n4CCCC3)C2)c1` (stereo unspecified), for which the IC50 was > 100 µM (inactive).

Consider `Cc1cc(C)cc(NC(=O)C2CCCN(c3ncnc4c3nc3n4CCCCC3)C2)c1` (stereo unspecified), for which the IC50 is > 100 µM (inactive).

Regarding `O=C(Nc1cc(F)ccc1F)C1CCN(c2ncnc3c2nc2n3CCCCC2)CC1`, the IC50 is > 100 µM (inactive).

`O=C(NCc1ccc(Cl)c(Cl)c1)C1CCN(c2ncnc3c2nc2n3CCCCC2)CC1`: the IC50 is > 100 µM (inactive).
